The source made the active and inactive calls. The rule behind the calls is not given here.
What follows are compounds tested against T1, Nuclear receptor subfamily 4 group A member 2 (Homo sapiens, UniProt P43354) (assay: Agonist activity at Gal4-fused human Nurr1 LBD expressed in HEK293T cells co-expressing firefly luciferase assessed as luciferase activity at 300 uM incubated for 12 to 14 hrs by hybrid reporter gene assay). Settings: time 12-14 hrs.
Type: cell-based
Summary of the method: (§1)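 HEK293T cells, seeded 3 × 10⁴/well the day before, were transiently transfected with a Gal4–human Nurr1 LBD hybrid receptor, a Gal4-responsive firefly luciferase reporter (pFR-Luc) and SV40-renilla luciferase. Five hours later cells received compound in Opti-MEM with 0.1% DMSO for 12−14 h, then a dual-luciferase read-out. Firefly/renilla ×1000 gave RLU; fold activation was taken vs DMSO. Duplicates, ≥3 independent runs; EC50/IC50 are mean SD.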

T1 sequence (P43354 whole entry, the tested form may be a part): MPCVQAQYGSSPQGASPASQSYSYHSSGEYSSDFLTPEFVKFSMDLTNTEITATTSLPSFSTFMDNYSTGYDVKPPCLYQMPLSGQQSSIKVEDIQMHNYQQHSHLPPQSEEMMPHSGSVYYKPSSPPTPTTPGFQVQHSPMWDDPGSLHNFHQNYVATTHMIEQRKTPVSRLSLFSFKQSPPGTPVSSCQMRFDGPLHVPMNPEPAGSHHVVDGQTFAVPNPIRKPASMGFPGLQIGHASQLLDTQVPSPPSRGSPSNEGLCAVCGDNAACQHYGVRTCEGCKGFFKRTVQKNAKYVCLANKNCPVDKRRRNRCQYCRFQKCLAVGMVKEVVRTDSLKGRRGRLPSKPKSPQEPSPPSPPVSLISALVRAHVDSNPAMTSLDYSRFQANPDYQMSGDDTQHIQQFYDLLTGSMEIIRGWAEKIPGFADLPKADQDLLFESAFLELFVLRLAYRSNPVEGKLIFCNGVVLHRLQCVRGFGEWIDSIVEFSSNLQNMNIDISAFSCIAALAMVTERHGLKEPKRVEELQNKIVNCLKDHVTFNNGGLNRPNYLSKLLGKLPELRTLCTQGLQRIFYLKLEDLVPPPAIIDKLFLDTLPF

Row | Activity | SMILES
1 | inactive | Nc1ccnc2ccccc12
2 | inactive | Nc1cnc2cc(Cl)ccc2c1
3 | inactive | Nc1ccnc2c(F)cccc12
4 | inactive | Clc1ccc2c(Cl)ccnc2c1
5 | inactive | Nc1ccnc2c(C(F)(F)F)cccc12

The compounds below were run against T1, Nuclear receptor subfamily 4 group A member 2 (assay: Agonist activity at Gal4-fused human Nurr1 LBD expressed in HEK293T cells co-expressing firefly luciferase assessed as luciferase activity at 10 uM incubated for 12 to 14 hrs by hybrid reporter gene assay). Settings: time 12-14 hrs.
Type: cell-based
Summary of the method: as §1

Row | Activity | SMILES
6 | inactive | CC(CCCN(C)C)Nc1cccc2c(Cl)cccc12 (stereo not drawn)
7 | inactive | O=C(OCC(O)CO)c1ccccc1Nc1ccnc2cc(Cl)ccc12 (stereo not drawn)
8 | inactive | Clc1ccc2c(NCc3ccccc3)ccnc2c1

These compounds were tested against T1, Nuclear receptor subfamily 4 group A member 2 (assay: Inverse agonist activity at Gal4-fused human Nurr1 LBD expressed in HEK293T cells co-expressing firefly luciferase assessed as luciferase activity incubated for 12 to 14 hrs by hybrid reporter gene assay). Settings: not given.
Type: cell-based
Summary of the method: as §1

Row | IC50 | SMILES
9 | 89 µM | Clc1ccc2cccnc2c1
10 | 132 µM | O=C(O)CCCNc1ccnc2cc(Cl)ccc12

Each compound was assayed against T2, Retinoic acid receptor RXR-alpha (Homo sapiens) (UniProt P19793) (assay: Agonist activity at full length human RxRalpha heterodimer response element DR5 expressed in HEK293T cells co-expressing firefly luciferase assessed as firefly luciferase activity up to 100 uM incubated for 12 to 14 hrs by hybrid reporter gene assay). Settings: filed as agonist, dose microM <=100, time 12-14 hrs.
T2 sequence (whole entry): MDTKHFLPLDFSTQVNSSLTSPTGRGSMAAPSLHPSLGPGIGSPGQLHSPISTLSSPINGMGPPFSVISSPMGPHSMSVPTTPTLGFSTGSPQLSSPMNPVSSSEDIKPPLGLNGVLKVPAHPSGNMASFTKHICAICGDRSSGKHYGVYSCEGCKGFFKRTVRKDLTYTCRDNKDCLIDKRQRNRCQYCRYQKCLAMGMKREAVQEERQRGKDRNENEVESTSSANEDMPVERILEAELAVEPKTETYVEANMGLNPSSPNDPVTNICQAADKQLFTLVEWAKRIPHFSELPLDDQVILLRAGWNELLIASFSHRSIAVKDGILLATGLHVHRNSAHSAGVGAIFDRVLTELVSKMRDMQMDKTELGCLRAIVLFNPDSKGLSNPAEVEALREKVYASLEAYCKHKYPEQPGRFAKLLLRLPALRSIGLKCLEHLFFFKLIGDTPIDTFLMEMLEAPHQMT
Type: cell-based
Summary of the method: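 Full-length receptor assay in HEK293T cells transiently cotransfected with pFR-Luc-DR5 reporter, human Nurr1 (pcDNA3.1-hNurr1-NE), human RXR (pSG5-hRXR) and SV40-renilla. Five hours post-transfection, compound was added in Opti-MEM with 0.1% DMSO for 12−14 h, then a dual-luciferase read-out. Firefly/renilla ×1000 gave RLU, expressed as fold over DMSO control. Duplicates, ≥3 independent experiments.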

Row | Activity | SMILES
11 | Active | Cc1cc(N)c2cccc(Cl)c2n1

Each compound was assayed against T1, Nuclear receptor subfamily 4 group A member 2 (assay: Agonist activity at Gal4-fused human Nurr1 LBD expressed in HEK293T cells co-expressing firefly luciferase assessed as luciferase activity at 30 uM incubated for 12 to 14 hrs by hybrid reporter gene assay). Settings: time 12-14 hrs.
Type: cell-based
Summary of the method: as §1

Row | Activity | SMILES
12 | inactive | CC1CCC(Nc2ccnc3cc(Cl)ccc23)CC1 (stereo not drawn)
13 | inactive | Oc1ccc(Nc2ccnc3cc(Cl)ccc23)cc1

Each compound was assayed against T1, Nuclear receptor subfamily 4 group A member 2 (assay: Agonist activity at Gal4-fused human Nurr1 LBD expressed in HEK293T cells co-expressing firefly luciferase assessed as luciferase activity at 200 uM incubated for 12 to 14 hrs by hybrid reporter gene assay). Settings: time 12-14 hrs.
Type: cell-based
Summary of the method: as §1

Row | Activity | SMILES
14 | inactive | Nc1cncc2c(Cl)cccc12

The compounds below were run against T1, Nuclear receptor subfamily 4 group A member 2 (assay: Agonist activity at Gal4-fused human Nurr1 LBD expressed in HEK293T cells co-expressing firefly luciferase assessed as luciferase activity at 100 uM incubated for 12 to 14 hrs by hybrid reporter gene assay). Settings: time 12-14 hrs.
Type: cell-based
Summary of the method: as §1

Row | Activity | SMILES
15 | inactive | Nc1ccc2ccc(Cl)cc2n1
16 | inactive | Nc1ccc(Cl)c2ncccc12
17 | inactive | CCN(CC)CCCC(C)Nc1cc(C)nc2c(Cl)cccc12 (stereo not drawn)
18 | inactive | Nc1c(Cl)ccc2ncccc12
19 | inactive | CCN(CC)Cc1cc(Nc2cc(C)nc3c(Cl)cccc23)ccc1O

The compounds below were run against T1, Nuclear receptor subfamily 4 group A member 2 (assay: Agonist activity at Gal4-fused human Nurr1 LBD expressed in HEK293T cells co-expressing firefly luciferase assessed as luciferase activity incubated for 12 to 14 hrs by hybrid reporter gene assay). Settings: not given.
Type: cell-based

Row | EC50 | SMILES
20 | 17 µM | Cc1cc(NC(C)C(C)C)c2cccc(Cl)c2n1 (stereo not drawn)
21 | 12 µM | CCCCNc1cc(C)nc2c(Cl)cccc12
22 | 259 µM | Nc1ccnc2cc(Cl)ccc12
23 | 117 µM | Nc1ccnc2ccc(Cl)cc12
24 | 116 µM | CCN(CC)Cc1cccc(Nc2ccnc3cc(Cl)ccc23)c1
25 | 33 µM | Cc1cc(N)c2ccc(Cl)cc2n1
26 | 31 µM | Cc1cc(NC(C)C)c2cccc(Cl)c2n1
27 | 19 µM | Nc1cc(Cl)cc2ncccc12
28 | 49 µM | Nc1ccnc2c(Cl)cccc12

Source: ChEMBL document CHEMBL4823246, “Fragment-like Chloroquinolineamines Activate the Orphan Nuclear Receptor Nurr1 and Elucidate Activation Mechanisms” (J Med Chem, 2021)
